Data from ChEMBL document CHEMBL4814044, “Design and synthesis, biological evaluation of bis-(1,2,3- and 1,2,4)-triazole derivatives as potential antimicrobial and antifungal agents” (2021).

Experiments:
Type in all cases: functional
Aspergillus niger [1] = test: Antifungal activity against Aspergillus niger MTCC 404 assessed as zone of inhibition at 24 uM incubated for 2 days by cross streak plate method; conditions: MTCC 404, 48 h, time 2 day, read-out: IZ
Procedure, shortened: (§1)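 Fungal strain (A. niger MTCC 404 or S. cerevisiae MTCC 1344) was incubated with the compound for 2 days at 37 °C. Growth inhibition was then assessed by the cross streak plate method.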

Saccharomyces cerevisiae [2] = test: Antifungal activity against Saccharomyces cerevisiae MTCC 1344 assessed as zone of inhibition at 24 uM incubated for 2 days by cross streak plate method; conditions: MTCC 1344, 48 h, time 2 day, read-out: IZ; procedure, shortened: as §1
Aspergillus niger [3] = test: Antifungal activity against Aspergillus niger MTCC 404 assessed as zone of inhibition at 36 uM incubated for 2 days by cross streak plate method; conditions: MTCC 404, 48 h, time 2 day, read-out: IZ; procedure, shortened: as §1
Aspergillus niger [4] = test: Antifungal activity against Aspergillus niger MTCC 404 assessed as zone of inhibition at 48 uM incubated for 2 days by cross streak plate method; conditions: MTCC 404, 48 h, time 2 day, read-out: IZ; procedure, shortened: as §1
Saccharomyces cerevisiae [5] = test: Antifungal activity against Saccharomyces cerevisiae MTCC 1344 assessed as zone of inhibition at 36 uM incubated for 2 days by cross streak plate method; conditions: MTCC 1344, 48 h, time 2 day, read-out: IZ
Procedure, shortened: (§2)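 S. cerevisiae MTCC 1344 cultures were incubated for 2 days at 37 °C and then tested by the cross streak plate method.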

Saccharomyces cerevisiae [6] = test: Antifungal activity against Saccharomyces cerevisiae MTCC 1344 assessed as zone of inhibition at 48 uM incubated for 2 days by cross streak plate method; conditions: MTCC 1344, 48 h, time 2 day, read-out: IZ; procedure, shortened: as §2

`Clc1ccc(COC(Cn2ccnc2)c2ccc(Cl)cc2Cl)c(Cl)c1` (stereo unspecified) [MICONAZOLE] was tested, and the zone of inhibition at 24 µM (Aspergillus niger [1]) was 8 mm, the zone of inhibition at 24 µM (Saccharomyces cerevisiae [2]) was 8 mm and the zone of inhibition at 36 µM (Aspergillus niger [3]) was 10 mm. The zone of inhibition at 48 µM (Aspergillus niger [4]) was 12 mm, the zone of inhibition at 36 µM (Saccharomyces cerevisiae [5]) was 9 mm and the zone of inhibition at 48 µM (Saccharomyces cerevisiae [6]) was 12 mm.
